Source: PubChem BioAssay (several laboratories)
An excerpt weighted towards active compounds, which were near 3.7% of everything screened.
MPTP inh: blocks calcium-induced mitochondrial swelling; isolated mouse mitochondria, Ca2+ swelling absorbance, 30 min; inhibition, % at 10 µM; 360,000 tested, 1.4% active; AID 602449;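 active = inhibition of 50% or more, scaled per plate between neutral and stimulator controls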;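 also: 0% = DMSO wells given calcium and 100% = 1 mM EGTA wells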
aDG glyco act: alpha-DG glycosylation activation; 360,000 tested, 0.22% active; AID 624168; Pro5-aDG cells, alpha-DG glycosylation AlphaScreen (IIH6); 0% Pro5, 100% B10-LARGE cell signal; activation, % at 10 µM;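 active = activation of at least 8% versus controls, or a plate z-score of at least 8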;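 also: Pro5 are CHO cells carrying HIG-tagged alpha-DG that lacks glycosylation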
GRIN3A LBD mod: modulators (binders) of human NR3A ligand-binding domain; NR3A LBD differential scanning fluorimetry, Tm shift; 0% = protein alone, 100% = glycine-bound protein; Tm shift relative to glycine control, % at 25 µM; 340,000 tested, 2.5% active; AID 1259313;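 active = melting temperature shift of at least 10% of the positive control shift, at one fixed dose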
proCasp3 act: activates human procaspase-3; P42574; recombinant procaspase-3 D3A, Ac-DEVD-pNA absorbance 405 nm; activation, % at 8.5 µM; 330,000 tested, 0.11% active; AID 463141;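 active = activation above the mean of all tested compounds plus 3 SD, cut at about 21% in these data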;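 also: 0% = DMSO alone and 100% = DMSO wells spiked with extra 5 µM PC-3 D3A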
Target sequence (P42574 whole entry D9A/D28A/D175A): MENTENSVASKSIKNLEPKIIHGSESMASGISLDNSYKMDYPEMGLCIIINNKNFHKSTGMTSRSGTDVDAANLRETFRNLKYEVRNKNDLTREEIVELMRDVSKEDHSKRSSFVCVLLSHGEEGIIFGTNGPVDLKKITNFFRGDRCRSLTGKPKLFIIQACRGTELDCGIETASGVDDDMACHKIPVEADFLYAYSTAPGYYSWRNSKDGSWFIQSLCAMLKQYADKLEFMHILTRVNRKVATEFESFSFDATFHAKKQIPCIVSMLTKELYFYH
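material = Procaspase-3 D3A mutant | probe or stimulus = Ac-DEVD-pNA | compound = single dose, 8.5 µM nominal compound, 0.8% DMSO | timing = 1 h preincubation, 2 h reaction | measured by = 405 nm absorbance of p-nitroaniline, reads at 0 and 120 min | benchmarks = DMSO-only low control, 5 µM PC-3 D3A high control | repeats = singlicate, each compound tested once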
procasp7 counter: counter-screen for procaspase-3 activators: activators of human procaspase-7; P55210; 330,000 tested, 0.093% active; activation, % at 8.5 µM; recombinant procaspase-7, Ac-DEVD-pNA absorbance 405 nm; D23A/D198A/D206A triple mutant, cannot self-cleave; scale: DMSO 0, 5 µM enzyme 100;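 active = percent activation above the screen-wide mean plus 3 SD, cut at about 25% in these data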
Target sequence (P55210 whole entry D23A/D198A/D206A): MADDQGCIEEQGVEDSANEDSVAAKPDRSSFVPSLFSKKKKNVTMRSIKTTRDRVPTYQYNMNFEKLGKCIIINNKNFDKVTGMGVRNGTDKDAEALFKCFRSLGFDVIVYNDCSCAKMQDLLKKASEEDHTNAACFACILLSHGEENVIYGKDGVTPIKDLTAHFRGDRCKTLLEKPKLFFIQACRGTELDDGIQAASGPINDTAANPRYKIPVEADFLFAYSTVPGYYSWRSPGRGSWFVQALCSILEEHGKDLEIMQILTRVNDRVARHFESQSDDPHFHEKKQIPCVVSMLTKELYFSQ
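Assay system – Uncleavable procaspase-7 mutant enzyme · Quantity – 2 µM procaspase-7 mutant as dispensed · Times – 1 h preincubation, 2 h reaction · Dosing – single nominal 8.5 µM compound dose, 0.8% DMSO final · Buffer or medium – Zinc-free 50 mM HEPES buffer, pH 7.4, with NaCl and Triton X-100 · Detection – Epi-absorbance of released pNA at 405 nm, two timepoints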
aDG conf: confirmation of alpha dystroglycan glycosylation activators; AID 651671; shares compounds with aDG glyco act; activation, % at 10 µM (by protocol); 600 tested, 17% active; Pro5-aDG cells, alpha-DG glycosylation, IIH6 AlphaLISA; scaled to LARGE-overexpressing B10 cells as 100%;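 active = activation of at least 7% in one or more replicates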;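 also: cells exposed to compound for two days before detection; 0% = DMSO-treated Pro5 cells and 100% = DMSO-treated B10-LARGE cells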
Numbers without * were called inactive; / = no result shown.

SMILES | MPTP inh | aDG glyco act | GRIN3A LBD mod | proCasp3 act | procasp7 counter | aDG conf
Cc1c(Br)c([N+](=O)[O-])nn1CC(=O)N1CCCc2ccccc21 | -1 | 4.4* | 2 | -5 | 16 | -1
O=C1C2CCC(C2)C1CN1CCOCC1 (configuration not stated) | -3 | 13* | 0 | / | / | -1
O=C(COC(=O)/C=C/c1ccco1)Nc1cc(S(=O)(=O)N2CCOCC2)ccc1Cl | -1 | 0 | 0 | 6 | 7 | /
CCCCCCc1nc2ccccc2c(=O)n1NC(=O)c1c(O)c2c(n(CC(C)C)c1=O)CCCC2 | -1 | 6.3* | 6 | 8 | 1 | 2
O=C(NCC1CCCCC1)c1cccc(S(=O)(=O)N2CCCC2)c1 | -1 | 0 | -1 | 10 | -8 | /
O=C(Nc1cc(C(F)(F)F)ccc1F)C1Cc2c(-c3ccccc3Oc3ccccc3)ccnc2O1 (configuration not stated) | 1 | 2 | / | / | / | /
CCN(CC)S(=O)(=O)c1ccc(C)c(NC(=S)N2CCN(C/C=C/c3ccccc3)CC2)c1 | 15 | 8.6* | -3 | -7 | -8 | 1
Cc1cccc(NC(=O)c2ccc([N+](=O)[O-])s2)c1C | 8 | 10* | -1 | 7 | -6 | 1
COC(=O)[C@H](CCSC)NC(=O)Cn1cnc2c(OCc3ccccc3)ncnc21 | 0 | 0 | 1 | 5 | 17 | /
O=C(O)c1ccc(-c2noc(-c3ccccc3Cl)n2)cc1 | 1 | 0 | 1 | 3 | 10 | /
CCOC(=O)c1ccc(NC(=O)COc2ccccc2CNCCc2ccccc2)cc1 | 16 | 5.8* | -3 | 3 | 3 | 3
Cc1ccc2nc(-c3ccc(F)cc3)c(CC3CCCCC3)n2c1 | 0 | 8.8* | / | / | / | 0
Cc1csc(NC(=O)C2CCCN(S(=O)(=O)c3ccc4c(c3)oc(=O)n4C)C2)n1 (configuration not stated) | 2 | 9.1* | 2 | 5 | -4 | 0
COC(=O)C(C(C)C)N(Cc1cc(OC)cc(OC)c1)S(=O)(=O)CCl (configuration not stated) | 0 | 0 | 2 | 1 | 2 | /
O=C1/C(=C/c2ccccc2[N+](=O)[O-])COc2ccccc21 | -3 | -1 | 0 | -6 | 8 | /
O=C(NNC(=O)c1ccc(Br)s1)c1csc(N2CCOCC2)n1 | 0 | 0 | 0 | 2 | 0 | /
Cc1[nH][nH]c(=O)c1C(c1ccccc1[N+](=O)[O-])C(C#N)C#N (configuration not stated) | 0 | 0 | -1 | -5 | 0 | /
COC(=O)[C@]12CCCCC=C1N(CCC1=CCCCC1)C(=O)[C@H](CC(=O)NCc1cccc(C(F)(F)F)c1)C2 | 1 | 0 | / | / | / | /
CCN1CCN(c2ccc(NC(=O)COc3ccc(Cl)cc3C)cc2)CC1 | 0 | 5.2* | 2 | 5 | 10 | 2
CC1CCCC(C)N1C(=O)CSc1nnnn1Cc1ccccc1 (configuration not stated) | 0 | 5.6* | 1 | 4 | 12 | -1
CC(=O)Nc1ccc(/C=C(\C#N)S(=O)(=O)c2ccc(C)cc2)cc1 | 0 | 0 | -6 | -2 | 16 | /
O=C(Cn1ncc2c(=O)oc3ccccc3c21)NCC1COc2ccccc2O1 (configuration not stated) | -1 | 8.2* | 3 | 4 | 11 | 0
O=C(NCc1cccnc1)c1ccc(-c2cc3ccccc3oc2=O)cc1 | 6 | 5.6* | 5 | -9 | -1 | 0
CC(C)OCCCN(C)C1CCN(S(=O)(=O)c2ccc(-c3cc(C(F)(F)F)no3)s2)CC1 | 30 | 3.8* | -1 | -1 | 4 | 1
C=CCn1c(-c2ccccn2)n[nH]c1=S | 4 | 0 | / | / | / | /
SMILES | MPTP inh | aDG glyco act | GRIN3A LBD mod | proCasp3 act | procasp7 counter | aDG conf
O=C1C(Cl)=C(NCCCO)C(=O)c2ccccc21 | 1 | 8.7* | 0 | -1 | 1 | 3.2*
Cc1cc(-c2csc(NC(=O)c3ccc(S(=O)(=O)N(C)C)cc3)n2)c(C)n1-c1ccccc1 | -2 | 9.4* | -2 | -8 | -4 | -1
Cc1cccc(/C=C2/Sc3ccc(C(=O)NCCN4CCCC4)cc3NC2=O)c1 | 0 | 8.2* | -7 | 0 | 13 | 7.8*
Cc1ccc(S(=O)(=O)N[C@H](C(=O)OCC(=O)NC(=O)c2cccn2C)C(C)C)cc1 | 0 | 3.6* | -2 | / | / | 1
CC1CC(=Cc2ccc(N)cc2)C(=O)O1 (configuration not stated) | 0 | 0 | 1 | / | / | /
Cc1nc(CCNC(=O)Cc2ccc(Cl)cc2)cs1 | -2 | 8.7* | 1 | -5 | -4 | 1
N=c1c2c(ncn1CCCO)Oc1c(ccc3ccccc13)C2c1ccccc1 (configuration not stated) | -3 | 3.1* | 2 | 12 | 9 | 4.7*
CC(=O)c1ccc(S(=O)(=O)N2CCNC(=O)C2)cc1 | -1 | 0 | 0 | -2 | -10 | /
Cc1cccc(C)c1NC(=O)C(c1ccncc1)N1CCN(C)CC1 (configuration not stated) | 0 | 9.8* | / | / | / | 0
NC(=S)NN=C(c1ccc(Br)cc1)C1CC1 | 0 | 5.7* | -1 | / | / | 1
Fc1cc(Cl)ccc1NC(=S)NCCN1CCOCC1 | 0 | 5.3* | -1 | 4 | 4 | -1
CCOC(=O)c1cn2ccc(C)cc2n1 | 0 | 20* | -1 | 2 | 0 | 1
Cc1cnc(C)c(Nc2nc(C(N)Cc3ccc(C(F)(F)F)cc3)cs2)n1 (configuration not stated) | 19 | 2 | / | / | / | /
CCN(CC)S(=O)(=O)c1ccc(=O)n(CC(=O)N2Cc3ccccc3CC2C(N)=O)c1 (configuration not stated) | -1 | 3.4* | 1 | / | / | -1
COc1ccccc1CN=Cc1[nH]c2ccc(Br)c(Cl)c2c1O | 1 | 5.8* | -1 | 0 | 9 | 1
COC(=S)Nc1cccc(C(F)(F)F)c1 | 3 | 0 | -1 | 6 | 9 | /
CCOC(=O)c1ccc(N/C=C/C(=O)c2ccco2)cc1 | 0 | 0 | -2 | -9 | 3 | /
CCOC(=O)c1sc2nc(CSc3ccccc3)nc(NCCN(C)C)c2c1C | 8 | 8.4* | -2 | 4 | -2 | 2
O=C(CCl)c1ccc2[nH]c(=O)oc2c1 | 4 | 0 | 0 | 0 | 8 | /
